From ChEMBL document CHEMBL1144747, “(Phenylpiperazinyl-butyl)oxindoles as selective 5-HT7 receptor antagonists” (J Med Chem, 2008) come the findings set out here.

The target of one data set is D(2) dopamine receptor (Homo sapiens, UniProt P14416). The experiment in a line: Inhibition of dopamine D2 receptor.
The target in data set [1] is T1, 5-hydroxytryptamine receptor 1A (Rattus norvegicus) (UniProt P19327).
T1 sequence (whole entry): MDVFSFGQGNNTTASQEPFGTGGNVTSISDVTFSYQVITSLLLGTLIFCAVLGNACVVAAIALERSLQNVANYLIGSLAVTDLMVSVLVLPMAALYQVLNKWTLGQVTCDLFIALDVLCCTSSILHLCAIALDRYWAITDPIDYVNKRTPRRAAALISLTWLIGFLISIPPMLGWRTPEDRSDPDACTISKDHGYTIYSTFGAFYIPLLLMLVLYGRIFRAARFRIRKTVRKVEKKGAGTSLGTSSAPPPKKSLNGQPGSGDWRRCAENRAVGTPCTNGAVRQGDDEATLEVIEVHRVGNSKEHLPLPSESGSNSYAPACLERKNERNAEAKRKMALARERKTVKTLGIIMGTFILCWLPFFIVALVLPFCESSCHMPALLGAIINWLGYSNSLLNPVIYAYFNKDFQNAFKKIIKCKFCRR
The experiment in a line: Displacement of [3H]8-OH-DPAT from 5HT1A receptor in rat frontal cortex membrane at 0.1 uM. It counts as cell membranes. Put shortly:
(§1)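 Rat tissue homogenized in 50 mM Tris-HCl pH 7.7, washed by repeated 40000g spins with a 10 min 37 °C incubation. Buffer: Tris-HCl, 6.66 mM CaCl2, 16.66 µM pargyline, 0.166% ascorbate. Labelled with 1.5 nM [3H]8-OH-DPAT, 45 min at 25 °C; nonspecific with 10 µM 5-HT. GF/B filtration, then scintillation counting; percent inhibition.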
In general terms: Loss of bound radioactivity is the signal in a displacement assay; it reports binding, not function.

For data set [2], the target named is T2, 5-hydroxytryptamine receptor 2C (Homo sapiens, UniProt P28335).
T2 sequence (P28335 whole entry): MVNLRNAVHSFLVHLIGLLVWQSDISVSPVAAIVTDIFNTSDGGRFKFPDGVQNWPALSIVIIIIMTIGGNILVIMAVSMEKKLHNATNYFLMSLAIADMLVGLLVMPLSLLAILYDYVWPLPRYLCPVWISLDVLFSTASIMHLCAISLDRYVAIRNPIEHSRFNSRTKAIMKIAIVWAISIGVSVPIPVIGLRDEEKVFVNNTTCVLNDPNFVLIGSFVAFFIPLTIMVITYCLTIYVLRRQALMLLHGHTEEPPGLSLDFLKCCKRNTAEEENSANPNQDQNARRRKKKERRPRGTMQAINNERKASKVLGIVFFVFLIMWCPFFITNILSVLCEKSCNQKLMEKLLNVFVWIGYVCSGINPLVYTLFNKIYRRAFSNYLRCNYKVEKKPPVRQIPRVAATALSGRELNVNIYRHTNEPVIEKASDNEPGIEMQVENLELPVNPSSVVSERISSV
The experiment in a line: Inhibition of 5HT2C receptor.

Data set [3] has as its target T3, 5-hydroxytryptamine receptor 7 (Homo sapiens, UniProt P34969). The experiment in a line: Displacement of [3H]LSD from human recombinant 5HT7 receptor expressed in CHO cells. As to conditions: read-out: Ki. It counts as cell-based. Put shortly:
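Cloned human 5-HT7 receptor from CHO cells, labelled with [3H]LSD; nonspecific binding with 25 µM clozapine. Stopped by filtration on PEI-soaked GF/C filters, then scintillation counting. Ki from two displacement curves of nine concentrations each, run in triplicate.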

The next data set deals with Rattus norvegicus. The experiment in a line: Anxiolytic activity in ip dosed Wistar rat assessed as number of punished licks for 5 mins by conflict drinking test. It counts as functional. As to conditions: read-out: MED. Put shortly:
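Modified Vogel test in male Wistar rats, 160–180 g, water-deprived 48 h and fasted 24 h. Dosed ip 30 min before test. After a 30 s free-drinking period, 600 µA, 0.6 s shocks came through the spout every 20 licks over 5 min. Punished licks counted; minimal effective dose reported.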

The target of data set [4] is 5-hydroxytryptamine receptor 6 (Homo sapiens, UniProt P50406). The data set is described as follows: Inhibition of 5HT6 receptor.
For data set [5], the target named is T4, 5-hydroxytryptamine receptor 1A (Rattus norvegicus, UniProt P19327).
T4 sequence (P19327 whole entry): T1 sequence (whole entry)
The data set is described as follows: Inhibition of 5HT1A receptor in rat frontal cortex membrane. It counts as cell membranes. The method in brief: as §1

The target in data set [6] is T1, 5-hydroxytryptamine receptor 1A (Rattus norvegicus). The data set is described as follows: Displacement of [3H]8-OH-DPAT from 5HT1A receptor in rat frontal cortex membrane at 10 nM. It counts as cell membranes. Put shortly:
as §1

Data set [7] concerns the target 5-hydroxytryptamine receptor 2A (Homo sapiens, UniProt P28223). The experiment in a line: Inhibition of 5HT2A receptor.
The target of data set [8] is T3, 5-hydroxytryptamine receptor 7. The data set is described as follows: Antagonist activity at human 5HT7A receptor expressed in CHO cells assessed as inhibition of […]-induced cAMP elevation at 1 uM. It counts as functional, cell-based. Details: scale not given: the % may be the effect or the level left. The method in brief: (§2)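 CHO cells stably expressing human 5-HT7A, cultured in F12:DMEM with 5% FCS, seeded 24 h ahead. Compounds from 1 mM DMSO stock (final DMSO 0.1%) preincubated 10 min, then 20 min with 10 nM 5-CT at 37 °C. Cells lysed, cAMP by EIA, normalized to BCA protein. The 5-CT-induced level is taken as 100%; six independent experiments.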

The test system of another data set is Mus musculus. The data set is described as follows: Anxiolytic activity in ip dosed NMRI mouse assessed as behavioral activity for 5 mins by light dark assay. The following applies: read-out: MED. It counts as functional. The method in brief:
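Male NMRI mice, 25–33 g, kept in a dark room and dosed ip 30 min before test, then placed in the centre of the lit area. Over 5 min, time in each area, transitions, and horizontal and vertical activity were recorded. Minimal effective dose by one-way ANOVA with Duncan's test.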

Data set [9] has as its target T5, Alpha-1A adrenergic receptor (Homo sapiens, UniProt P35348).
T5 sequence (P35348 whole entry): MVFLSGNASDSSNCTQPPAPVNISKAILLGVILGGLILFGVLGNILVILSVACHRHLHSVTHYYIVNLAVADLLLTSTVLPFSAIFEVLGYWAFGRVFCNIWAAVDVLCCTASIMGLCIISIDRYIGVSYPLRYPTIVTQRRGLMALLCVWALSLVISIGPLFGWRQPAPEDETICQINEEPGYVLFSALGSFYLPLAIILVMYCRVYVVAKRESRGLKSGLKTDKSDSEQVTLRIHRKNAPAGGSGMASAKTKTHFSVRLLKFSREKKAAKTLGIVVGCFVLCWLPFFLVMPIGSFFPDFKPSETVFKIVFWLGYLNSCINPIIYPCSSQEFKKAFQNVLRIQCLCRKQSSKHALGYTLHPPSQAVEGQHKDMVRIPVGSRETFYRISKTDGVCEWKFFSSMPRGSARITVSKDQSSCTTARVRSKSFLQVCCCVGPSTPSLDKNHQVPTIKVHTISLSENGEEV
The data set is described as follows: Inhibition of adrenergic alpha-1 receptor.

For the next data set, the target named is D(1A) dopamine receptor (Homo sapiens, UniProt P21728). The data set is described as follows: Inhibition of dopamine D1 receptor.
Data set [10] in a line: Oral bioavailability in rat. It counts as ADME, organism-based. As to conditions: in vivo.
The target of data set [11] is T3, 5-hydroxytryptamine receptor 7. The experiment in a line: Antagonist activity at human 5HT7A receptor expressed in CHO cells assessed as inhibition of […]-induced cAMP elevation at 10 nM administered before […] challenge. It counts as functional, cell-based. The arrangement: scale not given: the % may be the effect or the level left. Put shortly:
as §2

Sequence of 5-hydroxytryptamine receptor 2A (P28223 whole entry): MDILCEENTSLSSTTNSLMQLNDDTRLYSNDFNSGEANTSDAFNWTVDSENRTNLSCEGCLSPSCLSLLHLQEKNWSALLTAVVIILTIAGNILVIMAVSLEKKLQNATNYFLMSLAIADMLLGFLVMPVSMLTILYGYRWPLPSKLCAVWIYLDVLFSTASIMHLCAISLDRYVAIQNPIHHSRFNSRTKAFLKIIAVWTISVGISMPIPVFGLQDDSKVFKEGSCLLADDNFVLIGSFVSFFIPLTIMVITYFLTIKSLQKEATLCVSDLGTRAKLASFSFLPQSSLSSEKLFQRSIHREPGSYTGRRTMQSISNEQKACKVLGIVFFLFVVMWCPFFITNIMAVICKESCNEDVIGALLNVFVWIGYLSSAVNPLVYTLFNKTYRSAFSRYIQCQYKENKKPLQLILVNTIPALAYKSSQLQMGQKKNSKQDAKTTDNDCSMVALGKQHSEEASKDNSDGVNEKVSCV
Sequence of D(2) dopamine receptor (P14416 whole entry): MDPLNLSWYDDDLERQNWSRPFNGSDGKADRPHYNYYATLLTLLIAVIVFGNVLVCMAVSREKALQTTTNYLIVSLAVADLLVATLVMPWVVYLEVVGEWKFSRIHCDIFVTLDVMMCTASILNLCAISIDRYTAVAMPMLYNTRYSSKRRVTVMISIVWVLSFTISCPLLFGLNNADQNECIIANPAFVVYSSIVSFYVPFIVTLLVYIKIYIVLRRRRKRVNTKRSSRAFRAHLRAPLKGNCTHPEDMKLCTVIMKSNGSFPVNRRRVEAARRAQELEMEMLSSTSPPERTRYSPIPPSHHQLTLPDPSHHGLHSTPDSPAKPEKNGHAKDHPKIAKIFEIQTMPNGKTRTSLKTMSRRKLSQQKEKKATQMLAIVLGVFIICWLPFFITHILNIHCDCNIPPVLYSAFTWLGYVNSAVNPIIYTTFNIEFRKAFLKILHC
Sequence of 5-hydroxytryptamine receptor 6 (P50406 whole entry): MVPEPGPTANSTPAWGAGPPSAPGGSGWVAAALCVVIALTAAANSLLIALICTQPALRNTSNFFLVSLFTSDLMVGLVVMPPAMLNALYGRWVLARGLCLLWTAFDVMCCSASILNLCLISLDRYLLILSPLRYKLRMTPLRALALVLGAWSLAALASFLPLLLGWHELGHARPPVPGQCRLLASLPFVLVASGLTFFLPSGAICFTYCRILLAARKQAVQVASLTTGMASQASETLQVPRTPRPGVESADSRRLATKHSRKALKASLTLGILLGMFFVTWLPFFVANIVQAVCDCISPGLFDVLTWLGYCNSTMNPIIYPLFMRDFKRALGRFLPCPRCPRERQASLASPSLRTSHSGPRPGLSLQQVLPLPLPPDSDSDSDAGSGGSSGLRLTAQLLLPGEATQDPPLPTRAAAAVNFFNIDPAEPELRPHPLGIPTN
Sequence of D(1A) dopamine receptor (P21728 whole entry): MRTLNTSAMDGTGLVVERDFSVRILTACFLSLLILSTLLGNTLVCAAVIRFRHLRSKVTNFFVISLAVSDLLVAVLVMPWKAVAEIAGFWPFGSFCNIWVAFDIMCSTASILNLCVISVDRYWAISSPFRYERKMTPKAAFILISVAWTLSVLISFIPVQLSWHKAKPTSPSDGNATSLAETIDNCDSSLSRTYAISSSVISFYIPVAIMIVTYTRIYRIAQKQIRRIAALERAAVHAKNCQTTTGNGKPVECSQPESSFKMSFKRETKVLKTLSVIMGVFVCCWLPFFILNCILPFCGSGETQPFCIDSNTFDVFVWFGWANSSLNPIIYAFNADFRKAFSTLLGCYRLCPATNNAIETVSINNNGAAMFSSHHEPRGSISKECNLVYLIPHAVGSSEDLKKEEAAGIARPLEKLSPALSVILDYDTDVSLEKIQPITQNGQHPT
T3 sequence (P34969 whole entry): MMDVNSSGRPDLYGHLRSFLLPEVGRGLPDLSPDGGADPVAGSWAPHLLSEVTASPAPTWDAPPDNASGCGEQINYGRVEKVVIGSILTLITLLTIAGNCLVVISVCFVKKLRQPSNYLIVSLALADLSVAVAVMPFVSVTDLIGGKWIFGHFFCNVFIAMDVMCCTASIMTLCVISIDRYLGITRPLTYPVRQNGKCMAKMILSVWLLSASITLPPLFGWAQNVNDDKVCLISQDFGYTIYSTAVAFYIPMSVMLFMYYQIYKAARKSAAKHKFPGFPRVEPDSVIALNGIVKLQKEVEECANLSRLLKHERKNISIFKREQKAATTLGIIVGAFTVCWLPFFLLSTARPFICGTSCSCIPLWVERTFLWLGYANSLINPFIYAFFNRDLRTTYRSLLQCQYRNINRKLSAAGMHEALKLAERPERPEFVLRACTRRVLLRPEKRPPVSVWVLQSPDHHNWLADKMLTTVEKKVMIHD

Consider `CCC1(CCCCN2CCN(c3ccc(Cl)cc3)CC2)C(=O)Nc2cc(F)ccc21` (stereo not given), for which the Ki – broadly, a dissociation constant, usually derived from enzyme kinetics or from competition with a known ligand – on D(2) dopamine receptor came out at 950 nM; in data set [2], 358 nM; in [3], 0.79 nM; in [4], 187 nM; in data set [5], 1610 nM; in [7], 19.4 nM. For the same molecule, the Ki in data set [9] turned out to be 71.3 nM; on D(1A) dopamine receptor, 3360 nM. Besides, the results for the Activity in [1], in data set [6] and in data set [8] were 9%, 0% and more than 95%, respectively. In addition, the figures for the minimal effective dose in the data set with Rattus norvegicus and in the data set on Mus musculus were more than 20 mg/kg and more than 10 mg/kg, respectively.
On to `O=C1Nc2ccc(Cl)c3c2C1(CCCCN1CC=C(c2ccc(Cl)cc2)CC1)CCC3` (stereo not given), for which, in data set [10], the bioavailability (in general, the share of a dose that reaches the circulation, judged against a reference dose that is usually intravenous) turned out to be 18%.
For `O=C1Nc2ccccc2C1CCCCN1CCN(c2ccc(Cl)cc2)CC1` (stereo not given), the Ki on D(2) dopamine receptor turned out to be 960 nM; in data set [2], 690 nM; in data set [3], 7 nM; in data set [4], 580 nM; in [5], 1800 nM; in data set [7], 17.5 nM. Also, the Ki in data set [9] came out at 42 nM; on D(1A) dopamine receptor, 2400 nM. Besides, the Activity in [1] was 10%; in [8] it was more than 95%; in data set [11] it was 80%. The values for the minimal effective dose in the data set on Rattus norvegicus and in the data set on Mus musculus were less than 2.5 mg/kg and less than 1 mg/kg, respectively.
With `O=C1Nc2ccc(F)cc2C1CCCCN1CCN(c2ccccc2)CC1` (stereo not given), the Ki at D(2) dopamine receptor was determined as 330 nM; in data set [2], 1500 nM; in data set [3], 44 nM; in data set [4], 1800 nM; in data set [5] it was 150 nM; in [7], 55 nM. Also, the Ki in data set [9] is 20 nM; on D(1A) dopamine receptor, 1900 nM. Further, the Activity in [1] was 33%; in [6], 5%; in data set [8] it was more than 95%; in data set [11] it was 40%. Also, the minimal effective dose with Rattus norvegicus was less than 10 mg/kg.
